ChEMBL document CHEMBL1795341, “Efficient synthesis, structural characterization and anti-microbial activity of chiral aryl boronate esters of 1,2-O-isopropylidene-α-D-xylofuranose” (2011)
Converted amounts (≈) assume the structure as drawn.

How the values were obtained:
Assay type in all cases: functional
Aspergillus niger [1] = assay: Antifungal activity against Aspergillus niger MTCC 282 at 150 ug after 48 hrs by agar well diffusion method; conditions: MTCC 282, 48 h, read-out: DIZ
Method in brief: (§1)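 Agar well diffusion on potato dextrose agar; 0.5 ml week-old culture spread over solidified plates, 6 mm wells bored. Compounds dissolved in DMSO at different concentrations and added to wells, with controls. Incubated 27 °C for 48 h; inhibition zone diameter measured in mm; three to four replicates per treatment.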

Saccharomyces cerevisiae [2] = assay: Antifungal activity against Saccharomyces cerevisiae MTCC 36 at 100 ug after 48 hrs by agar well diffusion method; conditions: MTCC 36, 48 h, read-out: DIZ; method in brief: as §1
Saccharomyces cerevisiae [3] = assay: Antifungal activity against Saccharomyces cerevisiae MTCC 36 at 150 ug after 48 hrs by agar well diffusion method; conditions: MTCC 36, 48 h, read-out: DIZ; method in brief: as §1
Staphylococcus aureus = assay: Antibacterial activity against Staphylococcus aureus MTCC 96 by broth microdilution method
Escherichia coli = assay: Antibacterial activity against Escherichia coli MTCC 443 by broth microdilution method
Diutina rugosa [4] = assay: Antifungal activity against Candida rugosa NCIM 3462 at 150 ug after 48 hrs by agar well diffusion method; conditions: NCIM 3462, 48 h, read-out: DIZ; method in brief: as §1
[5] = system: Staphylococcus epidermidis; assay: Antibacterial activity against Staphylococcus epidermidis MTCC 2639 by broth microdilution method
Pseudomonas aeruginosa = assay: Antibacterial activity against Pseudomonas aeruginosa MTCC 741 by broth microdilution method
Candida albicans [6] = assay: Antifungal activity against Candida albicans MTCC 227 at 100 ug after 48 hrs by agar well diffusion method; conditions: MTCC 227, 48 h, read-out: DIZ; method in brief: as §1
Aspergillus niger [7] = assay: Antifungal activity against Aspergillus niger MTCC 282 at 100 ug after 48 hrs by agar well diffusion method; conditions: MTCC 282, 48 h, read-out: DIZ; method in brief: as §1
Diutina rugosa [8] = assay: Antifungal activity against Candida rugosa NCIM 3462 at 100 ug after 48 hrs by agar well diffusion method; conditions: NCIM 3462, 48 h, read-out: DIZ; method in brief: as §1
Klebsiella pneumoniae = assay: Antibacterial activity against Klebsiella pneumoniae MTCC 618 by broth microdilution method
Candida albicans [9] = assay: Antifungal activity against Candida albicans MTCC 227 at 150 ug after 48 hrs by agar well diffusion method; conditions: MTCC 227, 48 h, read-out: DIZ; method in brief: as §1
Bacillus subtilis = assay: Antibacterial activity against Bacillus subtilis MTCC 441 by broth microdilution method

Structure (SMILES)	zone of inhibition at 150 µg/disc (Aspergillus niger [1]) [mm]	zone of inhibition at 100 µg/disc (Saccharomyces cerevisiae [2]) [mm]	zone of inhibition at 150 µg/disc (Saccharomyces cerevisiae [3]) [mm]	MIC (Staphylococcus aureus) [µg/mL]	MIC (Escherichia coli) [µg/mL]	zone of inhibition at 150 µg/disc (Diutina rugosa [4]) [mm]	MIC [5] [µg/mL]	MIC (Pseudomonas aeruginosa) [µg/mL]	zone of inhibition at 100 µg/disc (Candida albicans [6]) [mm]	zone of inhibition at 100 µg/disc (Aspergillus niger [7]) [mm]	zone of inhibition at 100 µg/disc (Diutina rugosa [8]) [mm]	MIC (Klebsiella pneumoniae) [µg/mL]	zone of inhibition at 150 µg/disc (Candida albicans [9]) [mm]	MIC (Bacillus subtilis) [µg/mL]
CC1(C)O[C@H]2O[C@@H]3COB(c4cccc([N+](=O)[O-])c4)O[C@@H]3[C@H]2O1	18	11	16	4.68 (≈ 14.6 µM)	9.38 (≈ 29.2 µM)	20	9.38 (≈ 29.2 µM)	18.8 (≈ 58.4 µM)	13	14	16	4.68 (≈ 14.6 µM)	18	2.34 (≈ 7.29 µM)
CC1(C)O[C@H]2O[C@@H]3COB(c4ccc(F)cc4)O[C@@H]3[C@H]2O1	6	7	10	18.8 (≈ 63.8 µM)	37.5 (≈ 128 µM)	14	75 (≈ 255 µM)	75 (≈ 255 µM)	6	0	11	37.5 (≈ 128 µM)	8	75 (≈ 255 µM)
CN[C@@H]1[C@H](O[C@H]2[C@H](O[C@H]3[C@H](O)[C@@H](O)[C@H](N=C(N)N)[C@@H](O)[C@@H]3N=C(N)N)O[C@@H](C)[C@]2(O)C=O)O[C@@H](CO)[C@H](O)[C@H]1O [STREPTOMYCIN]				6.25 (≈ 10.7 µM)	6.25 (≈ 10.7 µM)		3.12 (≈ 5.37 µM)	1.56 (≈ 2.69 µM)				3.12 (≈ 5.37 µM)		6.25 (≈ 10.7 µM)
CC1(C)S[C@@H]2[C@H](NC(=O)Cc3ccccc3)C(=O)N2[C@H]1C(=O)O [PENICILLIN G]				1.56 (≈ 4.67 µM)	12.5 (≈ 37.4 µM)		3.12 (≈ 9.35 µM)	12.5 (≈ 37.4 µM)				6.25 (≈ 18.7 µM)		1.56 (≈ 4.67 µM)
C=Cc1ccc(B2OC[C@H]3O[C@@H]4OC(C)(C)O[C@@H]4[C@H]3O2)cc1	14	6	8	75 (≈ 248 µM)	150 (≈ 496 µM)	0	75 (≈ 248 µM)	37.5 (≈ 124 µM)	6	9	0	150 (≈ 496 µM)	9	75 (≈ 248 µM)
CC1(C)O[C@H]2O[C@@H]3COB(c4ccc5ccccc5c4)O[C@@H]3[C@H]2O1	4	7	11	150 (≈ 460 µM)	150 (≈ 460 µM)	16	75 (≈ 230 µM)	150 (≈ 460 µM)	6	0	13	150 (≈ 460 µM)	9	150 (≈ 460 µM)
C[C@@H]1[C@H](O)[C@@H](C)/C=C/C=C/C=C/C=C/C=C/C=C/C=C/[C@H](O[C@@H]2O[C@H](C)[C@@H](O)[C@H](N)[C@@H]2O)C[C@@H]2O[C@](O)(C[C@@H](O)C[C@@H](O)[C@H](O)CC[C@@H](O)C[C@@H](O)CC(=O)O[C@H]1C)C[C@H](O)[C@H]2C(=O)O [AMPHOTERICIN B]		22							23.5	25	21			
CC1(C)O[C@H]2O[C@@H]3COB(c4ccc(C=O)cc4)O[C@@H]3[C@H]2O1	8	14	19	9.38 (≈ 30.8 µM)	4.68 (≈ 15.4 µM)	17	18.8 (≈ 61.7 µM)	37.5 (≈ 123 µM)	12	6	13	4.68 (≈ 15.4 µM)	14	18.8 (≈ 61.7 µM)
CC1(C)O[C@H]2O[C@@H]3COB(c4cccs4)O[C@@H]3[C@H]2O1	11	12	17	150 (≈ 532 µM)	150 (≈ 532 µM)	13	37.5 (≈ 133 µM)	75 (≈ 266 µM)	0	9	9	150 (≈ 532 µM)	6	75 (≈ 266 µM)
CC1(C)O[C@H]2O[C@@H]3COB(c4ccccc4)O[C@@H]3[C@H]2O1	12	0	0	75 (≈ 272 µM)	18.8 (≈ 67.9 µM)	0	18.8 (≈ 67.9 µM)	37.5 (≈ 136 µM)	0	8	0	75 (≈ 272 µM)	6	37.5 (≈ 136 µM)
Cc1ccc(B2OC[C@H]3O[C@@H]4OC(C)(C)O[C@@H]4[C@H]3O2)cc1	0	0	0	150 (≈ 517 µM)	150 (≈ 517 µM)	6	150 (≈ 517 µM)	150 (≈ 517 µM)	0	0	0	150 (≈ 517 µM)	0	150 (≈ 517 µM)
CC1(C)O[C@H]2O[C@@H]3COB(c4ccsc4)O[C@@H]3[C@H]2O1	16	10	14	37.5 (≈ 133 µM)	4.68 (≈ 16.6 µM)	20	18.8 (≈ 66.5 µM)	18.8 (≈ 66.5 µM)	0	12	14	75 (≈ 266 µM)	7	75 (≈ 266 µM)
COc1ccc(B2OC[C@H]3O[C@@H]4OC(C)(C)O[C@@H]4[C@H]3O2)cc1	0	0	0	150 (≈ 490 µM)	150 (≈ 490 µM)	10	150 (≈ 490 µM)	150 (≈ 490 µM)	0	0	7	75 (≈ 245 µM)	0	150 (≈ 490 µM)
